Source: ChEMBL document CHEMBL1124443, “2'-Fluorinated isonucleosides. 1. Synthesis and biological activity of some methyl 2'-deoxy-2'-fluoro-2'-pyrimidinyl-D-arabinopyranosides” (J Med Chem, 1989)

How the values were obtained:
Mus musculus [1] = assay: Percent increase in life span of leukemic mice administered, with compound at 50 mg/kgx5, intraperitoneally; assay type: functional; conditions: ip, route intraperitoneal
Summary of the method: (§1)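 Female DBA/2 mice (19–20 g) received 10^6 L1210 cells ip on day 0. Drug was given ip once daily for 5 consecutive days starting day 1. Survival was monitored daily. % ILS was derived from mean survival versus untreated mice.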

Mus musculus [2] = assay: Percent increase in life span of leukemic mice administered, with compound at 100 mg/kgx5, intraperitoneally; assay type: functional; conditions: ip, route intraperitoneal; summary of the method: as §1
Mus musculus [3] = assay: Percent increase in life span of leukemic mice administered, with compound at 25 mkdx3, on days 1,3,6; assay type: functional
Summary of the method: (§2)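 L1210 cells (10^6) were implanted ip on day 0 in female DBA/2 mice. Dosing was 5 or 25 mg/kg/day on days 1, 3 and 6 (3 doses). Daily survival monitoring; % increase in life span versus untreated controls.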

Mus musculus [4] = assay: Percent increase in life span of leukemic mice administered, with compound at 5 mkdx3, on days 1,3,6; assay type: functional; summary of the method: as §2
Mus musculus [5] = organism: Mus musculus; assay: Weight loss in mice treated with compound at 50 mkdx5; assay type: functional
Summary of the method: (§3)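 Female DBA/2 mice (19–20 g) bearing ip L1210 leukemia (10^6 cells, day 0) were dosed ip daily for 5 consecutive days starting on day 1. Mice were weighed daily, and weight loss was recorded as body weight in g.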

Mus musculus [6] = organism: Mus musculus; assay: Weight loss in mice treated with compound at 200 mkdx5; assay type: functional; summary of the method: as §3
Mus musculus [7] = organism: Mus musculus; assay: Weight loss in mice treated with compound at 100 mkdx5; assay type: functional; summary of the method: as §3
[8] = Therapeutic effect of compound (25 mkdx3) on mice with L1210/5-FU leukemia; No effect; conditions: mouse

Which results are given for Nc1ccn([C@@H]2O[C@H](CO)[C@@H](O)[C@@H]2O)c(=O)n1 [CYTARABINE]?
ILS at 50 mg/kg (Mus musculus [1]): 104%; ILS at 100 mg/kg (Mus musculus [2]): 126%

With O=c1[nH]cc(F)c(=O)[nH]1 [FLUOROURACIL] as the compound, how does the ILS (Mus musculus [3]) read?
Its ILS is 88%.

And the ILS (Mus musculus [4])?
Its ILS is 41%.

What about the Weight loss (Mus musculus [5]) of the same compound?
Its Weight loss is 14 g.

And the Weight loss (Mus musculus [6])?
Its Weight loss is 14 g.

And the Weight loss (Mus musculus [7])?
Its Weight loss is 14 g.

What about the ILS [8] of the same compound?
The ILS was “No effect”.
